Consider twelve compounds from ChEMBL document CHEMBL1764948, “Diversonol and blennolide derivatives from the endophytic fungus Microdiplodia sp.: absolute configuration of diversonol” (2011).

Converted amounts (≈) assume the structure as drawn. The source made the active and inactive calls. The rule behind the calls is not given here.

One test deals with Microbotryum violaceum. In words: Antifungal activity against Microbotryum violaceum assessed as zone of inhibition measured as radius at 50 ug by agar diffusion assay. It is filed as functional. The following applies: for zone of inhibition at 50 µg/disc: read-out: IZ. An outline of the steps:
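Samples at 1 mg/mL in acetone; 50 μg applied to a 9 mm sterile filter disk on MPY agar. The plate was then sprayed with a Microbotryum violaceum suspension and incubated at 20 °C. The inhibition zone radius was measured in mm from the disk centre.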

Another test relates to Priestia megaterium. As to the kind of experiment: Antibacterial activity against Bacillus megaterium by microtiter plate assay. It is filed as functional, organism-based. In outline: (§1)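 Minimum inhibitory concentration determined in liquid medium in microtiter wells.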
Another test deals with Escherichia coli. In words: Antibacterial activity against Escherichia coli K-12 by microtiter plate assay. The format is functional, organism-based. In outline:
as §1

The test system of another test is Legionella pneumophila. In words: Antibacterial activity against Legionella pneumophila Corby by microtiter plate assay. The format is functional. In outline: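 Broth microdilution MIC in liquid medium in microtiter wells. Legionella pneumophila Corby grown in YEB medium (10 g ACES, 10 g yeast extract per 1000 mL water, pH 6.9, plus supplements). Value reported as the minimum inhibitory concentration.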

On to NYSTATIN, for which the inhibition zone (IZ) in the test on Microbotryum violaceum amounted to 20 mm.

As to `C[C@H]1Oc2cccc(O)c2C(=O)[C@@H]1O`, the outcome in the test on Priestia megaterium and with Escherichia coli was inactive. This compound returned a minimum inhibitory concentration (MIC) against Legionella pneumophila of 1000 µg/mL (≈ 5.15 mM).

`NC[C@H]1O[C@H](O[C@H]2[C@H](O)[C@@H](O[C@H]3O[C@H](CO)[C@@H](O)[C@H](N)[C@H]3O)[C@H](N)C[C@@H]2N)[C@H](O)[C@@H](O)[C@@H]1O` [KANAMYCIN]: in the test with Legionella pneumophila, the MIC turned out to be 12.5 µg/mL (≈ 0.0258 mM).

For the compound `COC1=CC(=O)[C@@H](O)[C@@]2(O)C(=O)c3c(O)cc(C)cc3O[C@]12C` [MICRODIPLODIASOLOL], the outcome in the test with Priestia megaterium and in the test with Escherichia coli was inactive. The zone of inhibition at 50 µg/disc in the test on Microbotryum violaceum was 6 mm. This compound also returned an MIC in the test with Legionella pneumophila of 1000 µg/mL (≈ 3.12 mM).

With `C[C@@]12Oc3cc(CO)cc(O)c3C(=O)[C@@]1(O)[C@@H](O)CC[C@@H]2O` [MICRODIPLODIASOL], the result in the test with Priestia megaterium and with Escherichia coli was inactive. Further, in the test on Legionella pneumophila, the MIC turned out to be 125 µg/mL (≈ 0.403 mM).

Regarding `CC(C)[C@@H](C)/C=C/[C@@H](C)[C@H]1CC[C@H]2C3=CC=C4C[C@@H](O)CC[C@]4(C)[C@H]3CC[C@]12C` [ERGOSTEROL], the result in the test on Priestia megaterium, in the test with Microbotryum violaceum and in the test with Escherichia coli was inactive. For the same compound, in the test with Legionella pneumophila, it took 250 µg/mL (≈ 0.63 mM) to inhibit growth (MIC).

For the compound `Cc1cc(O)c2c(c1)O[C@@]1(C)[C@@H](O)CC[C@H](O)[C@]1(O)C2=O` [DIVERSONOL], the outcome in the test with Priestia megaterium and with Escherichia coli was inactive. In addition, in the test with Microbotryum violaceum, the zone of inhibition at 50 µg/disc was found to be 0 mm. The MIC against Legionella pneumophila worked out at 1000 µg/mL (≈ 3.4 mM).

Consider `C[C@]1([C@H]2CCC(=O)O2)CC(=O)c2c(O)cc(O)cc2O1` [MICRODIPLODIASONE], for which the result in the test with Priestia megaterium and in the test with Escherichia coli was inactive. In the test with Microbotryum violaceum, the zone of inhibition at 50 µg/disc came out at 0 mm. Besides, the MIC with Legionella pneumophila was 1000 µg/mL (≈ 3.59 mM).

Turning to `CC(C)=O` [ACETONE], the zone of inhibition at 50 µg/disc in the test on Microbotryum violaceum was 0 mm.

Take `C[C@@H]1C[C@@H]([C@H](O)CC2CC(=O)NC(=O)C2)C(=O)[C@@H](C)C1` [CYCLOHEXIMIDE]: the zone of inhibition at 50 µg/disc in the test with Microbotryum violaceum amounted to 50 mm.

For the compound `CC1(C)S[C@@H]2[C@H](NC(=O)Cc3ccccc3)C(=O)N2[C@H]1C(=O)O` [PENICILLIN G], the zone of inhibition at 50 µg/disc with Microbotryum violaceum was determined as 0 mm.

As to `CN(C)[C@@H]1C(O)=C(C(N)=O)C(=O)[C@@]2(O)C(O)=C3C(=O)c4c(O)cccc4[C@@](C)(O)[C@H]3C[C@@H]12` [TETRACYCLINE], the zone of inhibition at 50 µg/disc with Microbotryum violaceum is 0 mm.
